Assay results: ChEMBL document CHEMBL4177542, “A New Combination of a Pleuromutilin Derivative and Doxycycline for Treatment of Multidrug-Resistant Acinetobacter baumannii” (J Med Chem, 2017)
In brackets after ≈: the same amount, converted by molar mass.

What was measured:
[1] = system: Acinetobacter baumannii; test: Growth inhibition of Acinetobacter baumannii ATCC 19606 after 48 hrs by resazurin dye based microdilution method; type: functional
In short: (§1)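 A. baumannii ATCC 19606 grown in tryptic soy broth, 37 °C with shaking, to mid-log (OD 0.5). Cultures treated with serial dilutions of inhibitor (DMSO stock 1 mg/100 μL), 48 h at 37 °C. Resazurin then added, 1 h at 37 °C with shaking. MIC is the lowest concentration staying blue; MBC is blue retained over 4 h, with CFU plating if needed (99.9% kill).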

[2] = system: Acinetobacter baumannii; test: Bactericidal activity against multidrug-resistant Acinetobacter baumannii ATCC BAA 18002 after 48 hrs by resazurin dye based broth microdilution method; type: functional; conditions: for MBC: read-out: MBC99.9
In short: (§2)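 Broth microdilution in tryptic soy broth. Mid-log cultures (OD600 0.5) treated with serial dilutions from a DMSO stock (1 mg per 100 μL) for 48 h at 37 °C. Resazurin (stock 0.02%) then added for 1 h at 37 °C. MIC is the lowest concentration staying blue; MBC is blue retained over 4 h (99.9% kill), with CFU plating when needed.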

[3] = system: Acinetobacter baumannii; test: Bactericidal activity against Acinetobacter baumannii ATCC 19606 after 48 hrs by resazurin dye based microdilution method; type: functional; conditions: for MBC: ATCC 19606 = CIP 70.34 = JCM 6841, 48 h, read-out: MBC99.9; in short: as §1
[4] = system: Vero; test: Cytotoxicity against African green monkey Vero cells after 72 hrs by MTT assay; type: cell-based, Chlorocebus sabaeus
In short: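 Vero (ATCC CCL-81) cells in Eagle's MEM with 10% FBS and penicillin-streptomycin, in 96-well plates. Serial dilutions from 0.78 to 200 μg/mL. Tunicamycin, colistin or tobramycin as controls on each plate. Viability by MTT, giving IC50.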

[5] = system: Acinetobacter baumannii; test: Antibacterial activity against Acinetobacter baumannii ATCC 19606 infected in C57BL/6 mouse assessed as survival rate at 6 mg/kg, ip administered as single dose measured for 5 days (reference value: <20%); type: functional; conditions: ATCC 19606 = CIP 70.34 = JCM 6841, ip, 120 h
In short: (§3)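 C57BL/6 mice (n = 5 per group; 4 untreated controls) infected intraperitoneally with A. baumannii ATCC19606 grown at 37 °C and collected by centrifugation, at a dose giving 75% death. Single intraperitoneal dose (2 to 60 mg/kg) given 1 h after infection. Mice monitored for 5 days, with death as the end point; survival rate recorded.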

[6] = system: Acinetobacter baumannii; test: Growth inhibition of multidrug-resistant Acinetobacter baumannii ATCC BAA 18002 after 48 hrs by resazurin dye based broth microdilution method; type: functional; in short: as §2
[7] = Half life in Sprague-Dawley rat liver microsomes at 500 ng/ml by LC/MS analysis; type: ADME, microsome
In short: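 Pooled Sprague-Dawley rat liver microsomes at 1 mg/mL protein in 100 mM phosphate, pH 7.4. Compound at 500 ng/mL final; verapamil as positive control. Pre-equilibrated 5 min at 37 °C, then 1 mM NADPH added. Triplicate samples at 0, 5, 10, 20, 30, 45 and 60 min, quenched in 4 volumes of cold methanol, analysed by LC-MS.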

[8] = Solubility of the compound in water at 10 mg after 24 hrs by HPLC based shake flask method; type: physicochemical
[9] = system: Acinetobacter baumannii; test: Potentiation of doxycycline-induced antimicrobial activity against Acinetobacter baumannii ATCC 19606 at 0.78 ug/ml in presence of 0.025 ug/ml doxycycline by microdilution broth checkerboard method; type: functional, ATCC 19606 = CIP 70.34 = JCM 6841
In short: (§4)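 A. baumannii ATCC 19606 in a broth microdilution checkerboard with doxycycline, 96 concentration combinations. ΣFIC = C_A/MIC_A + C_B/MIC_B, taken for wells at the growth/no-growth interface; ΣFIC <0.5 counts as synergy.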

[10] = system: Acinetobacter baumannii; test: Potentiation of doxycycline-induced antimicrobial activity against Acinetobacter baumannii ATCC 19606 at 1.56 ug/ml in presence of 0.05 ug/ml doxycycline by microdilution broth checkerboard method; type: functional, ATCC 19606 = CIP 70.34 = JCM 6841; in short: as §4
[11] = system: Escherichia coli; test: Growth inhibition of Escherichia coli ATCC 10798 after 48 hrs by resazurin dye based microdilution method; type: functional; conditions: ATCC 10798, 48 h; in short: as §2
[12] = system: Staphylococcus aureus; test: Growth inhibition of Staphylococcus aureus ATCC 25923 after 48 hrs by resazurin dye based microdilution method; type: functional; conditions: ATCC 25923, 48 h; in short: as §2
[13] = system: Pseudomonas aeruginosa; test: Bactericidal activity against Pseudomonas aeruginosa ATCC 27853 after 48 hrs by resazurin dye based microdilution method; type: functional; conditions: ATCC 27853, 48 h, read-out: MBC99.9; in short: as §2
[14] = system: Escherichia coli; test: Bactericidal activity against Escherichia coli ATCC 10798 after 48 hrs by resazurin dye based microdilution method; type: functional; conditions: ATCC 10798, 48 h, read-out: MBC99.9; in short: as §2
[15] = system: Staphylococcus aureus; test: Bactericidal activity against Staphylococcus aureus ATCC 25923 after 48 hrs by resazurin dye based microdilution method; type: functional; conditions: ATCC 25923, 48 h, read-out: MBC99.9; in short: as §2
[16] = system: Klebsiella pneumoniae; test: Bactericidal activity against Klebsiella pneumoniae ATCC 8047 after 48 hrs by resazurin dye based microdilution method; type: functional; conditions: ATCC 8047, 48 h, read-out: MBC99.9; in short: as §2
[17] = system: Klebsiella pneumoniae; test: Growth inhibition of Klebsiella pneumoniae ATCC 8047 after 48 hrs by resazurin dye based microdilution method; type: functional; conditions: ATCC 8047, 48 h; in short: as §2
[18] = system: Pseudomonas aeruginosa; test: Growth inhibition of Pseudomonas aeruginosa ATCC 27853 after 48 hrs by resazurin dye based microdilution method; type: functional; conditions: ATCC 27853, 48 h; in short: as §2
[19] = system: Acinetobacter baumannii; test: Synergistic antibacterial activity against Acinetobacter baumannii ATCC 19606 infected in C57BL/6 mouse assessed as increase in survival rate at compound to doxycycline ratio of 35:1 administered ip as single dose measured for 5 days; type: functional; conditions: ATCC 19606 = CIP 70.34 = JCM 6841, ip, 120 h; in short: as §3
[20] = ATCC 19606 = CIP 70.34 = JCM 6841, 48 h
[21] = Chlorocebus sabaeus, Vero, 72 h, read-out: IC50
[22] = ATCC 19606 = CIP 70.34 = JCM 6841

| Molecule | MIC [1, 20] | MBC [2] | MBC [3] | IC50 [4, 21] | MIC ([6]; ATCC BAA 18002, 48 h) | also measured |
| --- | --- | --- | --- | --- | --- | --- |
| NC[C@H]1O[C@H](O[C@H]2[C@H](O)[C@@H](O[C@H]3O[C@H](CO)[C@@H](O)[C@H](N)[C@H]3O)[C@H](N)C[C@@H]2N)[C@H](N)C[C@@H]1O [TOBRAMYCIN] | 6.25 µg/mL (≈ 13.4 µM) | > 25 µg/mL | 12.5 µg/mL (≈ 26.7 µM) | > 200 µg/mL | > 25 µg/mL | survival at 6 mg/kg [5]: 100% |
| COLISTIN [listing 1 of 2 here] | – | – | – | – | – | MIC [1, 22]: 3.13 µg/mL; MBC99.9 [2]: 25 µg/mL; MBC99.9 [3, 22]: 6.25 µg/mL; MIC [6]: > 12.5 µg/mL |
| CCCCCCCCCCCCC/C=C/C(=O)N[C@H]1[C@H](O[C@H]2O[C@H](CO)[C@@H](O)[C@H](O)[C@H]2NC(C)=O)O[C@H](CC(O)[C@H]2O[C@@H](n3ccc(=O)[nH]c3=O)[C@H](O)[C@@H]2O)[C@H](O)[C@@H]1O (stereo partly drawn) | – | – | – | 0.2 µg/mL (≈ 0.237 µM) | – | – |
| C=C[C@]1(C)C[C@@H](OC(=O)CSC(C)(C)CNC(=O)[C@H](NCCN)C(C)C)[C@]2(C)[C@H](C)CC[C@]3(CC[C@@H](O)[C@H]32)[C@@H](C)[C@@H]1O | – | > 12.5 µg/mL | – | – | 3.15 µg/mL (≈ 5.16 µM) | – |
| C=C[C@]1(C)C[C@@H](OC(=O)CSC(C)(C)CNC(=O)[C@H](NC(=O)CN)C(C)C)[C@]2(C)[C@H](C)CC[C@]3(CC[C@@H](O)[C@H]32)[C@@H](C)[C@@H]1O | 3.13 µg/mL (≈ 5.02 µM) | > 12.5 µg/mL | – | – | 3.13 µg/mL (≈ 5.02 µM) | – |
| COLISTIN [listing 2 of 2 here] | – | – | – | – | – | IC50 ([4]; vero): > 200 µg/mL |
| C=C[C@]1(C)C[C@@H](OC(=O)CSC(C)(C)CNC(=O)[C@H](N)C(C)C)[C@]2(C)[C@H](C)CC[C@]3(CCC(=O)[C@H]32)[C@@H](C)[C@@H]1O [VALNEMULIN] | 3.13 µg/mL (≈ 5.54 µM) | 25 µg/mL (≈ 44.3 µM) | 12.5 µg/mL (≈ 22.1 µM) | 14.9 µg/mL (≈ 26.4 µM) | 6.25 µg/mL (≈ 11.1 µM) | t1/2 [7]: 34.8 s; solubility [8]: Soluble; fractional inhibitory concentration index (FICI) [9]: 0.375; fractional inhibitory concentration index (FICI) [10]: 0.375 |
| C[C@H]1c2cccc(O)c2C(=O)C2=C(O)[C@]3(O)C(=O)C(C(N)=O)=C(O)[C@@H](N(C)C)[C@@H]3[C@@H](O)[C@@H]21.O [DOXYCYCLINE] | 0.3 µg/mL | – | 0.4 µg/mL | – | > 25 µg/mL | MIC [11]: 3.13 µg/mL; MIC [12]: 3.13 µg/mL; MBC [13]: 25 µg/mL; MBC [14]: 6.25 µg/mL; MBC [15]: 12.5 µg/mL; MBC [16]: 0.78 µg/mL; MIC [17]: 0.25 µg/mL; MIC [18]: 12.5 µg/mL; ED50 [19]: < 2 mg/kg |
